Source: ChEMBL document CHEMBL3425484, “Novel N-benzenesulfonyl sophocarpinol derivatives as coxsackie B virus inhibitors” (ACS Med Chem Lett, 2015)

Experiments:
Coxsackievirus [1] = experiment: Antiviral activity against Coxsackievirus B1 infected in african green monkey Vero cells assessed as reduction in viral-induced cytopathic effect; type: functional, organism-based
Procedure, shortened: (§1)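 Vero (African green monkey kidney) cells were infected with the CVB subtype and scored by viral cytopathogenic effect (CPE) reduction, with ribavirin as the positive control. IC50 is the concentration that inhibits CVB growth by 50%.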

[2] = Selectivity index, ratio of TC50 for african green monkey Vero cells to IC50 for Coxsackievirus B1 infected in african green monkey Vero cells; type: toxicity, cell-based; conditions: read-out: Selectivity Index
Procedure, shortened: (§2)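 SI is calculated as TC50 (50% inhibition of Vero cell growth) divided by IC50 (50% inhibition of the respective CVB subtype's growth, from the CPE assay in Vero cells, ribavirin as positive control).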

[3] = Selectivity index, ratio of TC50 for african green monkey Vero cells to IC50 for Coxsackievirus B2 infected in african green monkey Vero cells; type: toxicity, cell-based; conditions: read-out: Selectivity Index; procedure, shortened: as §2
[4] = Cytotoxicity against african green monkey Vero cells assessed as inhibition of cell growth after 24 hrs by CPE assay; type: cell-based; conditions: chlorocebus sabaeus, read-out: TC50
Coxsackievirus [5] = experiment: Antiviral activity against Coxsackievirus B2 infected in african green monkey Vero cells assessed as reduction in viral-induced cytopathic effect; type: functional, organism-based; procedure, shortened: as §1
[6] = Selectivity index, ratio of TC50 for african green monkey Vero cells to IC50 for Coxsackievirus B3 infected in african green monkey Vero cells; type: toxicity, cell-based; conditions: read-out: Selectivity Index; procedure, shortened: as §2
Coxsackievirus [7] = experiment: Antiviral activity against Coxsackievirus B5 infected in african green monkey Vero cells assessed as reduction in viral-induced cytopathic effect; type: functional, organism-based; procedure, shortened: as §1
Coxsackievirus [8] = experiment: Antiviral activity against Coxsackievirus B6 infected in african green monkey Vero cells assessed as reduction in viral-induced cytopathic effect; type: functional, organism-based; procedure, shortened: as §1
Coxsackievirus [9] = experiment: Antiviral activity against Coxsackievirus B3 infected in african green monkey Vero cells assessed as reduction in viral-induced cytopathic effect; type: functional, organism-based; procedure, shortened: as §1
[10] = Selectivity index, ratio of TC50 for african green monkey Vero cells to IC50 for Coxsackievirus B6 infected in african green monkey Vero cells; type: toxicity, cell-based; conditions: read-out: Selectivity Index; procedure, shortened: as §2
[11] = Selectivity index, ratio of TC50 for african green monkey Vero cells to IC50 for Coxsackievirus B5 infected in african green monkey Vero cells; type: toxicity, cell-based; conditions: read-out: Selectivity Index; procedure, shortened: as §2

Compound	IC50 (Coxsackievirus [1]) [nM]	selectivity ratio [2]	selectivity ratio [3]	CC50 at 24 h [4] [nM]	IC50 (Coxsackievirus [5]) [nM]	selectivity ratio [6]	IC50 (Coxsackievirus [7]) [nM]	IC50 (Coxsackievirus [8]) [nM]	IC50 (Coxsackievirus [9]) [nM]	selectivity ratio [10]	selectivity ratio [11]
COC(=O)C/C=C\[C@@H]1[C@H]2CCCN3CCC[C@@H](CN1S(=O)(=O)c1cccc(C#N)c1)[C@@H]23	2600	188	38.9	543000	12600	177	10500	2810	3070	174	46.7
O=[N+]([O-])c1ccccc1S(=O)(=O)N1C[C@@H]2CCCN3CCC[C@@H]([C@H]23)[C@H]1/C=C\CCO	1460	116	117	354000	1440	153	3630	620	2310	276	46.8
